Source: PubChem BioAssay
Rtt109 Vps75 – inhibitors of Candida albicans Rtt109/Vps75 histone acetyltransferase. purified Rtt109/Vps75, ThioGlo CoA-SH fluorescence, 4 h. Q5AAJ8. inhibition, % at 34.9 µM. 330,000 tested, 0.16% active;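 active = inhibition of at least 50% in every replicate; inconclusive = best replicate reaches 50% inhibition but some replicates fall short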
Target sequence (Q5AAJ8 whole entry, looked up): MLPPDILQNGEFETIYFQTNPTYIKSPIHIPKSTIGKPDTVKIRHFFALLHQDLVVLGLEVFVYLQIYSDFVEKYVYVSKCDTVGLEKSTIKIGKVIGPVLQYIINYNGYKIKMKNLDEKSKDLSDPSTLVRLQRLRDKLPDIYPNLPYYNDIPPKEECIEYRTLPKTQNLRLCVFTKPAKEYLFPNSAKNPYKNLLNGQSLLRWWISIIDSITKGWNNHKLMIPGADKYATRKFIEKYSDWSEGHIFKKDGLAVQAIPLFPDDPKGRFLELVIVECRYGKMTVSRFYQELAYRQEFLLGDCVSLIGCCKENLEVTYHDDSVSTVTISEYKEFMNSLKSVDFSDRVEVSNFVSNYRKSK
GSIS activator – GLuc luminescence reporter in INS-1E cells, primary screen for activators of glucose-dependent secretion of insulin | activation, % at 16.6 µM | INS-1E GLuc reporter insulin secretion, 2-3 h | 370,000 tested, 0.61% active;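 active = lowest replicate activation of at least 40%, so every replicate reaches that level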;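 also: 0% = median of neutral control wells and 100% = median of IBMX positive control wells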
dFosB activator – mouse delta FosB homodimer activation. P13346. purified delta FosB, TAMRA-CDK5 oligo fluorescence polarization; percent of positive-control signal above neutral wells. 340,000 tested, 0.99% active. activation, % at 25 µM;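 active = mean activation above about 17%, with every replicate also reaching it, limit read from the data, passing the limit was not always enough; inconclusive = only one of the two conditions met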
Target sequence (P13346 whole entry, looked up): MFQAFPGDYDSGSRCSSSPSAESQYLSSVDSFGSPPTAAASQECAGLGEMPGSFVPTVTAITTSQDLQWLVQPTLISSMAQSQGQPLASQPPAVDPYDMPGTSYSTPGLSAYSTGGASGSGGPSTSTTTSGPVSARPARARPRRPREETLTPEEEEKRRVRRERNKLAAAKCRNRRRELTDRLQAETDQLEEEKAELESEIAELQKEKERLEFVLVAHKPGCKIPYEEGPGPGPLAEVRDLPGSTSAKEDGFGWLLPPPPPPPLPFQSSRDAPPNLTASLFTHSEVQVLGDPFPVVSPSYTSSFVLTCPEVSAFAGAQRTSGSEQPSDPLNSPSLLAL
Cneo AK release – Cryptococcus neoformans lysis via adenylate kinase release | C. neoformans lysis, adenylate kinase release luminescence, 4 h; normalised: neutral wells 0, clomiphene wells 100 | lysis activity, % at 15 µM | 360,000 tested, 0.2% active | AID 651654;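 active = mean lysis activity across replicates of at least 80%, whatever share of replicates individually reach that level; inactive = mean lysis activity below 80%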
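read-out = cell lysis signal | test system = log-phase Cryptococcus neoformans yeast cells | input = cells at 5 × 10^6 per mL | medium = fresh YPD growth medium | signal = luminescent adenylate kinase detection reagent | timing = 4 h at 37 °C static, read 1 h later | dosing = single dose | controls = Clomiphene as positive lysis control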
miR-122 sensor – inhibitors of miR-122 in Huh7 cells. Huh7 miR-122 Renilla luciferase sensor, 48 h; neutral wells = 0, positive control = 100. activation (reporter increase), % at 12.5 µM. 340,000 tested, 0.3% active. AID 602342;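 active = mean replicate activation score at least 90 and every replicate individually at or above 90; inconclusive = only one of the two criteria met; inactive = neither criterion met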;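 also: higher luciferase means less miR-122 activity so hits act as miR-122 inhibitors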
Env fusion inh – HIV envelope-mediated fusion inhibition; HeLa-JRFL Env/CEM21 cell fusion, luciferase; inhibition, % at 12.3 µM; 360,000 tested, 1.1% active;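 active = mean replicate inhibition score of at least 50 and every replicate individually at or above 50; inconclusive = only one of the two criteria met; inactive = mean below 50 and not all replicates reaching 50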;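 also: 0% = plate neutral controls and 100% = maraviroc near 300 nM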
The depositor's hits bear a star; i = inactive; ? = inconclusive; · = no result given; + = active, no number; ! = not active in a repeat; [ ] = dose if it differs, or a comment. Most compounds without a hit are left out; they make up all but 2.4% or so of the library.

SMILES	Rtt109 Vps75	GSIS activator	dFosB activator	Cneo AK release	miR-122 sensor	Env fusion inh
CS(=O)(=O)N1C2CN(CC(F)(F)F)CC1C2c1ccc(Br)cc1 (configuration not stated)	·	-17.0	·	·	·	·
CN1CC(c2ccc(Cl)c(Cl)c2)[C@@]2(COc3ccccc3C2=O)[C@@]12C(=O)Nc1ccccc12 (some centres not stated)	-0.9	·	-6.6	1.0	33.8	103.1*
C[C@@H](NC(=O)C[C@@H]1CC[C@H]2[C@@H](COC[C@@H](O)CN2Cc2cc(F)ccc2F)O1)c1ccccc1	·	-1.6	·	101.4*	5.8[16.7 µM]	14.5[16.7 µM]
CC(C)(C)OC(=O)N1CCc2onc(-c3ccc(Br)cc3)c2C1=O	·	-10.4	·	·	-3.8	71.7*
CSc1ncccc1C(=O)NCCc1ccccc1F	3.8	72.7*	5.3	-7.3	-4.1	3.0
COc1ccc(NC(=O)N(C)C[C@H]2Oc3ncc(C#CC(C)C)cc3C(=O)N([C@@H](C)CO)C[C@H]2C)cc1	·	15.6	·	3.0	6.3[16.7 µM]	-4.3[16.7 µM]
Fc1cccc(CN2C[C@@H]3N[C@H](C2)[C@@H]3c2ccc(-c3cccc(F)c3)cc2)c1	·	+	·	·	·	·
Cc1cccc(N2CCN(C(=O)c3cccn4c(=O)c5c(C)c(C)sc5nc34)CC2)c1C	1.7	156.0*	-6.7	-0.9	-1.9	-36.1
COc1ccc(S(=O)(=O)N(C)C[C@@H]2Oc3ccc(N(C)C)cc3C(=O)N([C@H](C)CO)C[C@@H]2C)cc1	·	2.3	·	10.0	-7.6[16.7 µM]	58.7*[16.7 µM]
CCO[C@@H]1OC(C(=O)Nc2ccccc2)=C[C@H](c2cn(C(C)=O)c3ccccc23)[C@H]1CCCO	·	·	·	-2.9	·	1.2[16.7 µM]
CCS(=O)(=O)NCC[C@H]1CC[C@H](NC(=O)C2CCC2)[C@@H](CO)O1	·	6.2	·	-0.3	·	4.0[16.7 µM]
Cc1ccc(-c2nn(Cc3ccccc3)cc2C(=O)N2CCN(c3ccccn3)CC2)cc1	-2.4	-50.9	-13.2	1.4	107.3*	-33.6
O=C(Cc1ccc(Cl)cc1)NCCS(=O)(=O)N1CCN(c2ccccc2F)CC1	-2.4	-8.2	-1.3	0.0	·	-10.8
Cc1cc(C)c2oc(C(=O)N(Cc3ccc(F)cc3)C3CCS(=O)(=O)C3)cc(=O)c2c1 (configuration not stated)	17.4	62.8*	-24.9	1.6	·	-3.5
O=C(c1cc(COc2cccc(C(F)(F)F)c2)on1)N1CCC(c2ccncc2)CC1	-0.6	-49.0	-16.8	-1.6	·	71.8*
Cc1nn(Cc2ccc(Cl)c(Cl)c2)c(C)c1NC(=O)c1cc(-c2ccc3c(c2)OCO3)on1	-6.3	-29.4	-10.6	-1.6	-23.4	73.3*
C[C@H]1CN([C@@H](C)CO)C(=O)c2cc(NC(=O)Nc3cccc4ccccc34)ccc2O[C@@H]1CN(C)C(=O)Nc1ccc(C(F)(F)F)cc1	·	2.6	·	89.9*	11.9[16.7 µM]	·
COCC#Cc1cnc2c(c1)C(=O)N([C@@H](C)CO)C[C@@H](C)[C@@H](CN(C)C(=O)Nc1cccc(F)c1)O2	·	24.7	·	-4.9	4.2[16.7 µM]	-3.6[16.7 µM]
C[C@@H]1CCCCO[C@@H](CN(C)S(=O)(=O)c2cccs2)[C@H](C)CN([C@@H](C)CO)C(=O)c2cc(NC(=O)CCC(F)(F)F)ccc2O1	·	-10.6	·	97.6*	47.5[16.7 µM]	-30.3[16.7 µM]
Cc1ccc(S(=O)(=O)N(C)C[C@@H]2OCCCC[C@@H](C)Oc3ccc(NS(=O)(=O)c4cn(C)cn4)cc3C(=O)N([C@@H](C)CO)C[C@H]2C)cc1	·	-10.6	·	-1.6	0.8[16.7 µM]	-101.8[16.7 µM]
C[C@H](CO)N1C[C@H](C)[C@H](CN(C)C(=O)Nc2ccc3c(c2)OCO3)OCCCC[C@H](C)Oc2ccc(NS(=O)(=O)c3cn(C)cn3)cc2C1=O	·	-2.7	·	0.1	1.5[16.7 µM]	14.3[16.7 µM]
Cc1cccc2cc(C#N)c(NCCNC(=O)NC3CCCCC3)nc12	1.3	26.8	2.7	-1.7	-8.0	9.1
COc1cccc(S(=O)(=O)N(C)C[C@@H]2Oc3cc(C#CCC(C)C)ccc3S(=O)(=O)N([C@@H](C)CO)C[C@@H]2C)c1	·	-18.6	·	3.6	-9.6[16.7 µM]	85.2*[16.7 µM]
CCCNC(=O)N1CCC2(CC1)CN(C(=O)NC1CCCC1)[C@@H](CO)c1[nH]c3cc(OC)ccc3c12	·	4.2	·	·	·	·
COC(=O)C1=C(C)N(Cc2ccc(Cl)cc2)C(=S)NC1c1ccc(OC)cc1 (configuration not stated)	·	-3.8	·	·	·	84.1*
SMILES	Rtt109 Vps75	GSIS activator	dFosB activator	Cneo AK release	miR-122 sensor	Env fusion inh
C[C@@H]1CN([C@H](C)CO)C(=O)Cc2cc(NC(=O)Nc3ccc4c(c3)OCO4)ccc2O[C@H]1CN(C)S(=O)(=O)c1cccs1	·	2.2	·	-0.3	-7.4[16.7 µM]	8.9[16.7 µM]
C[C@H](CO)N1C[C@H](C)[C@@H](CN(C)Cc2cncnc2)Oc2cc(C#CC3CCCC3)ccc2S1(=O)=O	·	-36.6	·	49.0	95.2*[16.7 µM]	-3.2[16.7 µM]
Cc1nn(-c2ccc(Cl)cc2)c(Cl)c1/C=C(\C#N)C(N)=O	-6.3	13.1	-6.2	4.8	-1.4	·
Cc1ccccc1-c1ccc(C2[C@@H]3CN(S(=O)(=O)c4ccccc4C)C[C@H]2N3)cc1 (some centres not stated)	·	178.6*!	·	·	·	·
Cc1nc2c(-c3ccc(F)cc3)c(C)nn2c(C)c1CCC(=O)Nc1ccccc1	?	-25.3	11.5	-1.9	·	63.3*
CC(C)C#Cc1ccc2c(c1)O[C@@H](CN(C)C(=O)c1cccnc1)[C@@H](C)CN([C@@H](C)CO)S2(=O)=O	·	11.0	·	4.3	-2.4[16.7 µM]	1.6[16.7 µM]
OC(c1ccc(F)cc1)c1ncc(-c2ccccc2F)[nH]1 (configuration not stated)	·	-8.7	·	-1.6	145.7*	12.1
C[C@@H]1CN([C@H](C)CO)C(=O)c2ccccc2-c2ccccc2CO[C@@H]1CN(C)Cc1cccc(C(F)(F)F)c1	·	61.5	·	·	·	·
COc1ccc2c3c([nH]c2c1)[C@H](CO)N(C)CC31CCN(C(=O)c2cccnc2)CC1	·	-5.1	·	·	·	·
CN1C(=O)c2cc(NS(C)(=O)=O)ccc2OC[C@@H]2O[C@H](CC(=O)O)CC[C@H]21	·	3.6	·	-2.6	-35.0[16.7 µM]	·
[N-]=[N+]=Nc1ccccc1C[C@@]1(C(=O)NCc2ccccc2)N=C(c2ccc(OCCCO)cc2)O[C@@H]1c1ccccc1N=[N+]=[N-]	·	·	·	-5.8	·	59.5*[16.7 µM]
CCCCCCc1nc2ccccc2c(=O)n1NC(=O)c1c(O)c2c(n(CC(C)C)c1=O)CCCC2	2.7	·	-2.9	1.4	0.2	73.4*
CC(=O)Nc1ccc2c(=O)n(-c3ccccc3)sc2c1	·	29.6	·	0.7	-1.6	-65.7
O=c1[nH]c(N/N=C\c2ccc3c(c2)OCO3)nc2ccccc12	·	-6.6	34.4*	-3.1	-0.9	i
CN1C(=O)c2cc(NC(=O)C3CCOCC3)ccc2OC[C@@H]2O[C@H](CC(=O)O)CC[C@@H]21	·	1.6	·	·	-2.1[16.7 µM]	12.5[16.7 µM]
COc1cccc(S(=O)(=O)N(C)C[C@H]2Oc3cc(C#CCC(C)C)ccc3S(=O)(=O)N([C@@H](C)CO)C[C@H]2C)c1	·	24.2	·	1.7	25.6[16.7 µM]	71.3*[16.7 µM]
C[C@@H]1CN([C@H](C)CO)S(=O)(=O)c2ccc(-c3ccc(F)cc3)cc2O[C@H]1CN(C)Cc1cccc(F)c1	·	57.7*	·	·	-3.0[16.7 µM]	45.5[16.7 µM]
COc1cccc(Nc2nc(C(N)Cc3ccccc3)cs2)n1 (configuration not stated)	·	·	·	-1.4	-3.0	-51.2
Cc1cccc(-c2ccc([C@@H]3[C@@H](CO)N4C(=O)CN(C(=O)Cc5ccccn5)C[C@H]34)cc2)c1	·	-9.3	·	·	·	·
CC(C)NC(=O)N(C)C[C@H]1Oc2cc(C#C[C@H](C)O)ccc2S(=O)(=O)N([C@@H](C)CO)C[C@@H]1C	·	12.9	·	2.0	7.6[16.7 µM]	·
CCOc1ccc(C(=O)Nc2cccc(C(=O)O)c2C)cc1Cl	-6.0	22.0	3.6	·	-5.3	59.7*
